Data as given in ChEMBL document CHEMBL1641463, “Discovery of a series of potent arylthiadiazole H(3) antagonists” (Bioorg Med Chem Lett, 2011).

Assays:
Histamine H3 receptor = Histamine H3 receptor (Homo sapiens, UniProt Q9Y5N1); assay: Displacement of [3H]-N-alpha-methylhistamine from human recombinant histamine H3 receptor expressed in HEK cells after 30 mins by scintillation counting; format: cell-based, HEK293
How it was run: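 P2 membrane pellet from HEK cells expressing recombinant human H3, 3 µg protein per well, in 50 mM Tris–HCl pH 7.4 with 1 nM [3H]N-methylhistamine (82 Ci/mmol). Compound tested at half-log steps across five orders of magnitude. Nonspecific binding defined with 10^-5 M thioperamide. 30 min at 30 °C, then filtration on 0.3% PEI-soaked GF/B filters, three buffer rinses, scintillation counting. Ki from nonlinear least-squares curve fit.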

[1] = AUC (0 to 6 hrs) in rat at 10 mg/kg, po; format: ADME, organism-based; parameters: time < 6 hr, dose 10 mg/kg, route oral; conditions: plasma
How it was run: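 Rat exposure measured after a 10 mg/kg oral dose; AUC taken over 0–6 h, in ng·h/ml.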

[2] = Drug level in mouse brain at 10 mg/kg, po after 4 hrs; format: ADME, organism-based; parameters: dose 10 mg/kg, route oral; conditions: read-out: Drug uptake
How it was run: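 Mouse brain concentration measured 4 h after a 10 mg/kg oral dose, in ng/g.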

[3] = target: Histamine H3 receptor (Mus musculus) (UniProt P58406); assay: Displacement of [3H]-N-alpha-methylhistamine from histamine H3 receptor in […] mouse cortex after 4 hrs by scintillation counting
How it was run: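 Ex vivo binding in cortex dissected from individual ICR mice, read at 4 h. Cortex homogenized in ice-cold 50 mM Na2HPO4–KH2PO4 pH 6.8 and frozen at −80 °C for at least 12 h; protein measured by BCA. Homogenate incubated 30 min at room temperature with 1 nM [3H]N-methylhistamine and 0.1% BSA; thioperamide defines nonspecific binding. Quadruplicates, filtered on PEI-presoaked GF/B; specific = total − nonspecific.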

Cytochrome P450 3A4 = Cytochrome P450 3A4 (Homo sapiens, UniProt P08684); assay: Inhibition of CYP3A4; format: ADME
How it was run: (§1)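 CYP3A4, 2D6 and 2C9 inhibition tested under both pre-incubation and co-incubation conditions.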

Cytochrome P450 2D6 = Cytochrome P450 2D6 (Homo sapiens, UniProt P10635); assay: Inhibition of CYP2D6; format: ADME; how it was run: as §1
Cytochrome P450 2C9 = Cytochrome P450 2C9 (Homo sapiens, UniProt P11712); assay: Inhibition of CYP2C9; format: ADME; how it was run: as §1
Chain of Cytochrome P450 2C9 (P11712 whole entry): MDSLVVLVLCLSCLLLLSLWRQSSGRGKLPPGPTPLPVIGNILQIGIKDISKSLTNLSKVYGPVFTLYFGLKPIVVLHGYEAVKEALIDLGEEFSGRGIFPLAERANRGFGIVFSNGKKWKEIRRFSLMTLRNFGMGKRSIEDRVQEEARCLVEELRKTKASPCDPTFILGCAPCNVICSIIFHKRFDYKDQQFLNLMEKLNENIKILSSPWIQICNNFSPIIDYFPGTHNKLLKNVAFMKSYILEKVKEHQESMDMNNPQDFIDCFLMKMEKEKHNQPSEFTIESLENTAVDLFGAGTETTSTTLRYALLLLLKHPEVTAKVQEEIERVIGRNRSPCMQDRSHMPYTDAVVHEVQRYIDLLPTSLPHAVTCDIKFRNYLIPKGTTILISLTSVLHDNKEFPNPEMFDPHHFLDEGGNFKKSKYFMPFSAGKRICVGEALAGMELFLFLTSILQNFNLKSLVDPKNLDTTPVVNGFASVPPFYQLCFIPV

Chain of Histamine H3 receptor (Q9Y5N1 whole entry): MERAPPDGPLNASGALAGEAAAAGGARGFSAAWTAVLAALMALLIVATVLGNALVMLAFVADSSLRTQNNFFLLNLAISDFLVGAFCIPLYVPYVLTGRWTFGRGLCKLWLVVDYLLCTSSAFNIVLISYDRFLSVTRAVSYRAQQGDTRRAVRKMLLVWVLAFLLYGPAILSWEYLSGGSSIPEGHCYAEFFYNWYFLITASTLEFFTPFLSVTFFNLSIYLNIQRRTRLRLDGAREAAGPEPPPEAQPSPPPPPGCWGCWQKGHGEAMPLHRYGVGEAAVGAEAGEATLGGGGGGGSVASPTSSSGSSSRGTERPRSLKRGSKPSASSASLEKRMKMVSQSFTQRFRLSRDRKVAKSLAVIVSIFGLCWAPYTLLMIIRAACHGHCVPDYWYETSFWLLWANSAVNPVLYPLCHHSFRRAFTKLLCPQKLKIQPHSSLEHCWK
Chain of Cytochrome P450 3A4 (P08684 whole entry): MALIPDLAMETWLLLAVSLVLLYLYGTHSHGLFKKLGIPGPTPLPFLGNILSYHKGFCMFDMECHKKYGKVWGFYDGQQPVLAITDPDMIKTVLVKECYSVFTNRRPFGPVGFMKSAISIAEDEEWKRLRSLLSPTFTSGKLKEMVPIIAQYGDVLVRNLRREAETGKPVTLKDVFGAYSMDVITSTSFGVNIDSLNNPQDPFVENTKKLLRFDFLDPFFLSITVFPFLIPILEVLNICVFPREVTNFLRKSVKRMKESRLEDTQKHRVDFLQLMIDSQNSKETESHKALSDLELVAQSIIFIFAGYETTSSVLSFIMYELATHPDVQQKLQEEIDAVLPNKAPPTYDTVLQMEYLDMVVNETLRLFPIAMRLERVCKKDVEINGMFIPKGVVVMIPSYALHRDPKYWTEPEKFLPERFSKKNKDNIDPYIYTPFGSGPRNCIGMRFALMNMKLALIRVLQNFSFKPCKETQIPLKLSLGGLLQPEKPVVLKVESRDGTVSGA
Chain of Cytochrome P450 2D6 (P10635 whole entry): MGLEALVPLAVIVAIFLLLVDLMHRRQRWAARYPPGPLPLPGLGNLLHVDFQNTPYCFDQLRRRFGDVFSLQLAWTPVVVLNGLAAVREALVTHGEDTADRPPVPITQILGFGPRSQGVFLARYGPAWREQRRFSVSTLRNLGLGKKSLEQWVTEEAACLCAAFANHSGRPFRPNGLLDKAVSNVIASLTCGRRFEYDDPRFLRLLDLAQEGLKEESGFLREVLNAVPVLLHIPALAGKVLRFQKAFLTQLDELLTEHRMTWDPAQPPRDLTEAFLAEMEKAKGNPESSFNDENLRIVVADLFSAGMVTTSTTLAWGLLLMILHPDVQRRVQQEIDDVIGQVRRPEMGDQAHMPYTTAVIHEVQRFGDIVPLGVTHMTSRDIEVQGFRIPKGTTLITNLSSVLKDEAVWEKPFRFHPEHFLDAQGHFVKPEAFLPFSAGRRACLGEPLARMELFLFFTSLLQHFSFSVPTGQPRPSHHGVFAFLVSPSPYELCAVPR
Chain of Histamine H3 receptor (Mus musculus) (P58406 whole entry): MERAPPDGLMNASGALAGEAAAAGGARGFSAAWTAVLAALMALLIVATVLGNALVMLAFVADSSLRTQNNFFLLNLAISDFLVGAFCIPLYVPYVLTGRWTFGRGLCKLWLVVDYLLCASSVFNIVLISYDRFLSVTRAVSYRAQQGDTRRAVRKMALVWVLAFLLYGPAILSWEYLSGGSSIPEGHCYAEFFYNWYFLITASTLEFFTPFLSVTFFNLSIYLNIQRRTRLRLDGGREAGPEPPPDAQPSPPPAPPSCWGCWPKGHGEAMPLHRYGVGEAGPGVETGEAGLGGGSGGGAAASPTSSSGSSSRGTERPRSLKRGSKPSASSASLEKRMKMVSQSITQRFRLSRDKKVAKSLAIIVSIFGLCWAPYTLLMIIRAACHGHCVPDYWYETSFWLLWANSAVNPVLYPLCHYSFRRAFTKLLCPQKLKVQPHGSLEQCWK

Row | Structure (SMILES) | Ki (Histamine H3 receptor) [nM] | also measured
1 | CC(=O)c1ccc(-c2nnc(N3CCC(N4CCCCC4)CC3)s2)cc1 | 65 | 
2 | COc1cc(F)cc(-c2nnc(N3CCC(N4CCCCC4)CC3)s2)c1 | 16 | 
3 | COc1cc(Cl)cc(-c2nnc(N3CCC(N4CCCCC4)CC3)s2)c1 | 12 | AUC(0-t) at 6 h [1]: 379 ng·h/mL; concentration at 4 h [2]: 9030 ng/g; Activity [3]: 90%; INH (Cytochrome P450 3A4): > 20 µM; INH (Cytochrome P450 2D6): > 20 µM; INH (Cytochrome P450 2C9): > 20 µM
4 | COc1cccc(-c2nnc(N3CCC(N4CCCCC4)CC3)s2)c1 | 31.9 | 
5 | CC(=O)c1cccc(-c2nnc(N3CCC(N4CCCCC4)CC3)s2)c1 | 4 | 
6 | Cc1ccc(-c2nnc(N3CCC(N4CCCCC4)CC3)s2)cc1 | 163 | 
7 | N#Cc1ccc(-c2nnc(N3CCC(N4CCCCC4)CC3)s2)cc1 | 36.4 | 
8 | CCN1CCN(c2nnc(-c3ccc(OC)cc3)s2)CC1 | 162 | 
9 | COc1cc(OC)cc(-c2nnc(N3CCC(N4CCCCC4)CC3)s2)c1 | 15 | 
10 | CC(=O)c1ccccc1-c1nnc(N2CCC(N3CCCCC3)CC2)s1 | 8.4 | 
11 | c1cnc(-c2nnc(N3CCC(N4CCCCC4)CC3)s2)nc1 | 103 | 
12 | O=C(Nc1nnc(N2CCC(N3CCCCC3)CC2)s1)NC1CCCC1 | 48.6 | INH (Cytochrome P450 3A4): > 20 µM; INH (Cytochrome P450 2D6): > 20 µM; INH (Cytochrome P450 2C9): > 20 µM
13 | c1ccc(-c2nnc(N3CCC(N4CCCCC4)CC3)s2)cc1 | 80.1 | 
14 | Clc1ccc(-c2nnc(N3CCC(N4CCCCC4)CC3)s2)cc1 | 161 | 
15 | N#Cc1cccc(-c2nnc(N3CCC(N4CCCCC4)CC3)s2)c1 | 42.6 | 
16 | N#Cc1cc(C#N)cc(-c2nnc(N3CCC(N4CCCCC4)CC3)s2)c1 | 23 | 
17 | Cc1cccc(-c2nnc(N3CCC(N4CCCCC4)CC3)s2)n1 | 6.1 | 
18 | COc1ccccc1-c1nnc(N2CCC(N3CCCCC3)CC2)s1 | 40 | 

Row | Structure (SMILES) | Ki (Histamine H3 receptor) [nM] | also measured
19 | Cc1ccccc1-c1nnc(N2CCC(N3CCCCC3)CC2)s1 | 36 | 
20 | Clc1cc(Cl)cc(-c2nnc(N3CCC(N4CCCCC4)CC3)s2)c1 | 72 | 
21 | COc1ccc(-c2nnc(N3CCN(C4CCCC4)CC3)s2)cc1 | 182 | 
22 | COc1ccc(-c2nnc(N3CCN4CCCC4C3)s2)cc1 (stereo not given) | 653 | 
23 | Fc1cc(F)cc(-c2nnc(N3CCC(N4CCCCC4)CC3)s2)c1 | 50 | 
24 | c1ccc(-c2nnc(N3CCC(N4CCCCC4)CC3)s2)nc1 | 30 | 
25 | Fc1ccc(-c2nnc(N3CCC(N4CCCCC4)CC3)s2)cc1 | 39 | 
26 | COc1cc(C#N)cc(-c2nnc(N3CCC(N4CCCCC4)CC3)s2)c1 | 12 | 
27 | COc1ccc(-c2nnc(N3CCC(N4CCCC4)CC3)s2)cc1 | 601 | 
28 | Clc1ccccc1-c1nnc(N2CCC(N3CCCCC3)CC2)s1 | 69 | 
29 | Fc1ccccc1-c1nnc(N2CCC(N3CCCCC3)CC2)s1 | 36 | 
30 | Fc1cccc(-c2nnc(N3CCC(N4CCCCC4)CC3)s2)c1 | 62 | 
31 | Clc1cccc(-c2nnc(N3CCC(N4CCCCC4)CC3)s2)c1 | 49 | 
32 | COc1cccc(-c2nnc(N3CCC(N4CCCCC4)CC3)s2)n1 | 3.5 | concentration at 4 h [2]: 1530 ng/g; Activity [3]: 74%; INH (Cytochrome P450 3A4): > 20 µM; INH (Cytochrome P450 2D6): > 20 µM; INH (Cytochrome P450 2C9): > 20 µM
33 | c1n[nH]cc1-c1nnc(N2CCC(N3CCCCC3)CC2)s1 | 192 | 
34 | Cc1cccc(-c2nnc(N3CCC(N4CCCCC4)CC3)s2)c1 | 60 | 
35 | COc1ncc(-c2nnc(N3CCC(N4CCCCC4)CC3)s2)s1 | 28 | 
36 | COc1ccc(-c2nnc(N3CCC(N4CCCCC4)CC3)s2)cc1 | 40.1 | 
